{
  "source": "ChEMBL document CHEMBL3352378",
  "about": "“Novel carbazole inhibits phospho-STAT3 through induction of protein-tyrosine phosphatase PTPN6” (J Med Chem, 2014)",
  "key": {"[1]": {"target": "Tyrosine-protein phosphatase non-receptor type 6 (Homo sapiens) (UniProt P29350)", "sequence (P29350 whole entry)": "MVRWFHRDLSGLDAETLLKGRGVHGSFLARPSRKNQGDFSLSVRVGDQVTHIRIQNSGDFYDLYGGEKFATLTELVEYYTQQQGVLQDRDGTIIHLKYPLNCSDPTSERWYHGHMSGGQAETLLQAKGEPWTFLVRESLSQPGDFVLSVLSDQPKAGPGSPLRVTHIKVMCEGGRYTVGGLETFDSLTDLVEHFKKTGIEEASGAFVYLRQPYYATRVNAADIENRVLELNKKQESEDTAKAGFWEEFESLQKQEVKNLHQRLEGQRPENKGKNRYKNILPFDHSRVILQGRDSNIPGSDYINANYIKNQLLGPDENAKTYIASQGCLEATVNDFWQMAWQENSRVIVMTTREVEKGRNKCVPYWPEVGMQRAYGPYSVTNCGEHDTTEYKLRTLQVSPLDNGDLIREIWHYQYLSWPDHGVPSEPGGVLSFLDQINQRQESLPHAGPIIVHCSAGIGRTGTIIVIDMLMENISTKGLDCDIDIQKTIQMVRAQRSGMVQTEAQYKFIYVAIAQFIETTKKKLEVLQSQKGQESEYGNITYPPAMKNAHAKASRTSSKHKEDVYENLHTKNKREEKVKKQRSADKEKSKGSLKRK", "assay": "Induction of PTPN6 in human Hs578T cells assessed as inhibition of STAT3 phosphorylation at 3 uM after 16 hrs by Western blotting analysis in presence of pervanadate", "assay_type": "cell-based", "conditions": "Hs-578T", "method_in_brief": "(§1)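 HS578T and SUM149PT cells treated for 16 h without or with increasing pervanadate as a phosphatase inhibitor; JAK1/2 inhibitor CP690550 run in parallel. Lysates immunoblotted for phospho-STAT3 (Y705), with β-actin as loading control.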"}, "[2]": {"target": "Tyrosine-protein phosphatase non-receptor type 6 (Homo sapiens) (UniProt P29350)", "assay": "Induction of PTPN6 in human SUM149PT cells assessed as inhibition of STAT3 phosphorylation at 3 uM after 16 hrs by Western blotting analysis in presence of pervanadate", "assay_type": "cell-based", "method_in_brief": "as §1"}},
  "note": "Activity calls are given as the source filed them. The rule behind the calls is not given here.",
  "data": [
    {"smiles": "C[C@@H]1CCN(C(=O)CC#N)C[C@@H]1N(C)c1ncnc2[nH]ccc12", "values": [
      {"measurement": "inhibition", "setting": "[1]", "result": "Active"},
      {"measurement": "inhibition", "setting": "[2]", "result": "Active"}
    ]}
  ]
}
